Measurements from article PMC2292217 (The Journal of Experimental Medicine, 2008).

Experiments:
mice = conditions: cited from earlier work
C57Bl6/J mice = assay: Zymosan-induced peritonitis; format: in vivo, mouse; conditions: for Protection in vivo as judged by neutrophil and monocyte levels (in words): same dose and time as C15 (0.32 ng/kg i.p. 1 h before zymosan), 4 h
How it was run: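 C57BL6/J mice received test peptide i.p. (8 pg/mouse, ∼0.32 ng/kg, in 500 μl) or PBS, either 1 h before or 2 h after 10 μg zymosan A i.p. Peritoneal lavage with PBS-3 mM EDTA was done at 2–48 h. Cells were counted, Fc-blocked, stained for 7/4 and Ly-6G, and typed by FACS: neutrophils 7/4high Ly-6Ghigh, monocytes 7/4high Ly-6Glow. Six to eight mice per treatment.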

peritoneal MΦs (PMΦs) [1] = assay: MΦ activation assay: LPS/IFN-γ–induced inflammatory cytokine expression; format: cell-based, mouse (C57BL/6); conditions: for Antiinflammatory activity in the MΦ activation assay (in words): PMΦs, peptides 0.1 pM–100 nM, LPS/IFN-γ 15 h
ChemR23−/− PMΦs [2] = assay: MΦ chemotaxis assay with ChemR23 KO MΦs; format: cell-based, mouse; conditions: MΦs from ChemR23−/− mice, 4 h migration
ChemR23−/− PMΦs [3] = assay: MΦ activation assay in MΦs from ChemR23−/− mice; format: cell-based, mouse; conditions: 0.1–1 pM, 1 h pretreatment, LPS/IFN-γ 15 h; ELISA
peritoneal MΦs (PMΦs) [4] = assay: MΦ chemotaxis assay; format: cell-based, mouse; conditions: 25 ng/ml, positive control, 4 h; mean ± SEM, n = 4 independent experiments
How it was run: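 Bio-Gel-elicited peritoneal MΦs (4 × 10^5) from wild-type or ChemR23−/− mice were placed on 8-μm-pore membranes in RPMI/25 mM Hepes/0.1% BSA. They migrated 4 h toward test peptide, 25 ng/ml RANTES (positive control) or serum-free medium. For Gαi blockade, cells were pretreated 30 min with 200 ng/ml PTX. Migrated nuclei were formalin-fixed, DAPI-stained and imaged, with ≥3 replicate wells per treatment. Migration index = treatment threshold area ÷ serum-free area; n = 4 experiments.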

MΦs = assay: Cell viability, MTS assay; format: cell-based, mouse; conditions: MTS assay (Promega)
[5] = tested on: Bio-Gel–elicited peritoneal cells from ChemR23 KO mice; assay: Calcium flux in ChemR23 KO cells; format: cell-based, mouse; conditions: Fura-PE3/AM
[6] = tested on: wild-type Bio-Gel–elicited peritoneal cells; assay: Calcium flux in wild-type cells; format: cell-based, mouse; conditions: Fura-PE3/AM
How it was run: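 Cells from mice 4 d after Bio-Gel elicitation were suspended at 10^7 cells/ml in HBSS with CaCl2/MgCl, 0.5% BSA and 10 mM Hepes. They were loaded with 2 μM Fura-PE3/AM for 45 min at room temperature, then washed twice. 3 × 10^6 cells were added to prewarmed 37°C buffer in a cuvette. After at least 60 s, fluorescence was recorded at excitation 340/380 nm and emission 510 nm.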

[7] = 0.32 ng/kg i.p. 1 h before zymosan, lavage fluid at 4 h
[8] = time course, 8 pg/mouse i.p. 1 h before zymosan, 4 h after zymosan, FACS
[9] = classically activated PMΦs, quantitative RT-PCR normalized to HPRT

CC[C@@H](O)/C=C/C=C\C[C@@H](O)/C=C/C=C/C=C\[C@@H](O)CCCC(=O)O [RvE1, resolvin E1]
Reduction of PMN numbers in peritoneal exudates (mice; 300 ng/mouse i.p. (12 μg/kg)): up to 25%

C[C@@H]1C[C@H]2[C@@H]3CCC4=CC(=O)C=C[C@]4(C)[C@@]3(F)[C@@H](O)C[C@]2(C)[C@@]1(O)C(=O)CO [dexamethasone]
Suppression of monocyte and neutrophil influx (mice; 30 μg/mouse (1.2 mg/kg)): 50%

AGEDPHGYALPGQAA [C15-M]
Protection in vivo as judged by neutrophil and monocyte levels (in words) (C57Bl6/J mice): not protective | Antiinflammatory activity in the MΦ activation assay (in words) (peritoneal MΦs (PMΦs) [1]): devoid of antiinflammatory activity

AGEDPHGYFLPGQFA [C15]
Chemotactic effect in ChemR23 KO MΦs (in words) (ChemR23−/− PMΦs [2]): completely ablated | Suppression of proinflammatory mediator production by ChemR23 KO MΦs (in words) (ChemR23−/− PMΦs [3]): unable to suppress | Effect at 4 pg/mouse (in words) (C57Bl6/J mice; 4 pg/mouse (∼0.16 ng/kg) i.p., 4 h after zymosan): significant antiinflammatory effects | Decrease in monocyte recruitment, C15 post-zymosan (C57Bl6/J mice; 8 pg i.p. 2 h after zymosan, 4 h after zymosan): 42% | Peritoneal monocyte levels, C15 post-zymosan (C57Bl6/J mice; 8 pg i.p. 2 h after zymosan, lavage 4 h after zymosan, zymosan alone 0.69 × 10^6): 0.42 × 10^6 cells | Peritoneal neutrophil numbers, C15 post-zymosan (C57Bl6/J mice; 8 pg i.p. 2 h after zymosan, lavage 4 h after zymosan, zymosan alone 1.9 × 10^6): 0.83 × 10^6 cells | Reduction of peritoneal IL-1β expression (C57Bl6/J mice; [7]): 67% | Reduction of peritoneal IL-6 expression (C57Bl6/J mice; [7]): 67% | Reduction of peritoneal JE expression (C57Bl6/J mice; [7]): 59% | Reduction of peritoneal KC expression (C57Bl6/J mice; [7]): 38% | Reduction of peritoneal TNF-α expression (C57Bl6/J mice; [7]): 51% | Rate of monocyte influx (C57Bl6/J mice; 2–4 h after zymosan, 8 pg/mouse i.p. pretreatment, zymosan alone 0.51 × 10^6): 0.18 × 10^6 cells/h | Magnitude of peak neutrophilia relative to zymosan-challenged mice (C57Bl6/J mice; time course, 8 pg/mouse i.p. 1 h before zymosan): ~50% | Suppression of neutrophil infiltration, 2 h (C57Bl6/J mice; time course, 8 pg/mouse i.p. 1 h before zymosan, 2 h after zymosan, FACS): 50% | Suppression of monocyte levels, 4 h (C57Bl6/J mice; [8]): 63% | Suppression of neutrophil infiltration, 4 h (C57Bl6/J mice; [8]): 66% | Suppression of monocyte levels, 8 h (C57Bl6/J mice; time course, 8 pg/mouse i.p. 1 h before zymosan, 8 h after zymosan, FACS): 61% | Suppression of neutrophil infiltration, 24 h (C57Bl6/J mice; time course, 8 pg/mouse i.p. 1 h before zymosan, 24 h after zymosan, FACS): 50% | Suppression of monocyte levels, 48 h (C57Bl6/J mice; time course, 8 pg/mouse i.p. 1 h before zymosan, 48 h after zymosan, FACS): 64% | Peak peritoneal neutrophil number (C57Bl6/J mice; time course, 8 pg/mouse i.p. 1 h before zymosan, zymosan alone 1.25 × 10^6): 0.62 × 10^6 cells

ELSETQRRSLQVALEEFHK [N19]
Antiinflammatory activity in the MΦ activation assay (in words) (peritoneal MΦs (PMΦs) [1]): devoid of antiinflammatory activity

FSRALRTK [C8]
Antiinflammatory activity in the MΦ activation assay (in words) (peritoneal MΦs (PMΦs) [1]): no detectable antiinflammatory activity

GLFHDQAGPPAGYEF [C15-S]
Protection in vivo as judged by neutrophil and monocyte levels (in words) (C57Bl6/J mice): not protective | Antiinflammatory activity in the MΦ activation assay (in words) (peritoneal MΦs (PMΦs) [1]): devoid of antiinflammatory activity

KPECTIKPNGRRRKCLACIK [M20]
Antiinflammatory activity in the MΦ activation assay (in words) (peritoneal MΦs (PMΦs) [1]): devoid of antiinflammatory activity

PHGYFLPGQFA [C11]
Antiinflammatory activity in the MΦ activation assay (in words) (peritoneal MΦs (PMΦs) [1]): devoid of antiinflammatory activity

RALRTK [C6]
Antiinflammatory activity in the MΦ activation assay (in words) (peritoneal MΦs (PMΦs) [1]): no detectable antiinflammatory activity

fMLP [reference compound]
Chemotactic effect in ChemR23 KO MΦs (in words) (ChemR23−/− PMΦs [2]): unaffected

B1: RANTES: CC chemokine, positive control in chemotaxis (25 ng/ml; 3 nM) (protein, UniProt P13501 24-91, looked up)
C-C motif chemokine 5: SPYSSDTTPCCFAYIARPLPRAHIKEYFYTSGKCSNPAVVFVTRKNRQVCANPEKKWVREYINSLEMS
Chemotactic effect in ChemR23 KO MΦs (in words) (ChemR23−/− PMΦs [2]): unaffected | Migration index (peritoneal MΦs (PMΦs) [4]): 6 ± 0.59

B2: Chemerin: recombinant murine chemerin (R&D Systems), chemotactic protein that binds ChemR23 (protein, UniProt Q9DD06 21-156, looked up)
Retinoic acid receptor …: EPELSETQRRSLQVALEEFHKHPPVQLAFQEIGVDRAEEVLFSAGTFVRLEFKLQQTNCPKKDWKKPECTIKPNGRRRKCLACIKMDPKGKILGRIVHCPILKQGPQDPQELQCIKIAQAGEDPHGYFLPGQFAFS
Chemotactic effect in ChemR23 KO MΦs (in words) (ChemR23−/− PMΦs [2]): completely ablated | Effect on cell viability (in words) (MΦs): not found to affect cell viability adversely | Calcium flux (in words) [5]: failed to do so | Induction of IL-10 mRNA expression (peritoneal MΦs (PMΦs) [1]; [9]): 10 fold | Induction of TGF-β mRNA expression (peritoneal MΦs (PMΦs) [1]; [9]): twofold | Calcium flux (in words) [6]: induce calcium flux
